EP2 mod: EP2 receptor modulators, cAMP readout, primary screen, cell-based, HTRF cAMP, PGE2 stimulation. induction, % at 25 µM. hit rate 0.83% among 260,000. Prostaglandin E2 receptor EP2 subtype (Homo sapiens), P43116. EP2-expressing cells, cAMP HTRF FRET, PGE2 co-stimulation;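 active means compounds whose cAMP rise, as percent of the full-agonist control response, exceeds 60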;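 further: rat C6 glioma line stably carrying human EP2 under a CMV promoter; the protocol text gives 20 µM as final concentration; 100% = response of wells given 1 µM PGE2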
Target sequence (P43116 whole entry, looked up): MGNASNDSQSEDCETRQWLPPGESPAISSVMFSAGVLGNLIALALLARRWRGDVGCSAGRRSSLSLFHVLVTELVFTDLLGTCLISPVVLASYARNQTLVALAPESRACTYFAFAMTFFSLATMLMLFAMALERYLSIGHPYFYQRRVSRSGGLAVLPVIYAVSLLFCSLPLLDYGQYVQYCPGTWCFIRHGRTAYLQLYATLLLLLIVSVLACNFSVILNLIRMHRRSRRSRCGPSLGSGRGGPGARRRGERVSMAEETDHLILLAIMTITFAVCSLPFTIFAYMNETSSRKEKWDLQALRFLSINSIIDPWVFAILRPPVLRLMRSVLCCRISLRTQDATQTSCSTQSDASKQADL
NPY Y1 blocker: NPY-Y1 receptor antagonists, primary screen, cell-based; inhibition, % at 3.6 µM; HEK293-CNG Y1 cells, membrane potential fluorescence; NPY at EC95, then isoproterenol; hit rate 1% among 200,000; AID 1040, 2008; Neuropeptide Y receptor type 1 (Homo sapiens), P25929;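 active means inhibition above the campaign mean inhibition of all tested compounds plus 3 SD, cut at about 20% in these data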;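 further: 0% = DMSO wells given NPY plus isoproterenol and 100% = isoproterenol alone without NPY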
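Test system: HEK293 cells co-expressing NPY Y1 receptor and cyclic-nucleotide gated channel; Also added: NPY (25 nM), isoproterenol (1 µM), Ro 20-1724 (25 µM); Compound dosing: one concentration, 3.6 µM, in 0.4% DMSO; Timing: dye 3 h, compound 60 min room temperature, stimulation 45 min; Technique: Membrane-potential fluorescent dye readout.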
NPY1 pot ag: NPY-Y1 receptor potentiators or agonists, primary screen, cell-based. activation, % at 3.6 µM. hit rate 0.37% among 220,000. Neuropeptide Y receptor type 1 (Homo sapiens), P25929. NPY-Y1 expressing cells, potentiator/agonist activation; in the data active means activation above about 33%, passing the limit was not always enough;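 further: cells stimulated with NPY at EC10 then isoproterenol at EC100; 0% = low agonist plus stimulus and 100% = saturating agonist plus stimulus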
EP2 antag: human EP2 receptor antagonists, primary screen, TR-FRET cAMP, C6 glioma cells. C6 glioma cells expressing human EP2; cells stimulated with saturating PGE2. inhibition, % at 25 µM. hit rate 0.52% among 260,000. AID 1422, 2008;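 active means percent inhibition above 40 after rounding to a whole number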;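 further: rat C6 glioma host cells with rolipram phosphodiesterase inhibitor present; the protocol text gives 20 µM as final concentration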
NPY Y2 blocker: NPY-Y2 receptor antagonists, primary screen, cell-based. Neuropeptide Y receptor type 2 (Homo sapiens), P49146. NPY-Y2 expressing cells, antagonist mode. inhibition, % at 2.7 µM. hit rate 0.99% among 140,000;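 further: 0% = vehicle with agonist challenge and 100% = reference antagonist with challenge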
Target sequence (P49146 whole entry, looked up): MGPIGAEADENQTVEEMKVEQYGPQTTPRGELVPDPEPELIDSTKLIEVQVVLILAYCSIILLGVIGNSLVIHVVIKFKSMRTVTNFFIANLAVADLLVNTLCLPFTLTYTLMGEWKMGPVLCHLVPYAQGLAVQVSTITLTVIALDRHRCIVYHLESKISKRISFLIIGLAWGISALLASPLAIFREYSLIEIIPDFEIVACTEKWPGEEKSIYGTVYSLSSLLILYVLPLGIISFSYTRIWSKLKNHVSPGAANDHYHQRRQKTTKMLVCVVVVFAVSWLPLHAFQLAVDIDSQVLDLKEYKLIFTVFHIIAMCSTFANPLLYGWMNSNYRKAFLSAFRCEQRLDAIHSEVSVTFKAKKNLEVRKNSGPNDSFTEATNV
NPY2 pot ag: NPY-Y2 potentiators or agonists, primary screen, cell-based; Neuropeptide Y receptor type 2 (Homo sapiens), P49146; activation, % at 3.6 µM; hit rate 0.45% among 220,000; cells expressing NPY-Y2, potentiator/agonist read-out; in the data active means activation above about 27%;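 further: cells stimulated with NPY near EC25 plus isoproterenol at EC100; 0% = vehicle plus submaximal agonist and 100% = vehicle plus saturating agonist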
NPY-Y1 ant conf: NPY-Y1 receptor antagonists, retest of hits, confirmation, HEK293-CNG cells, membrane potential fluorescence, triplicate; inhibition, % at 3.6 µM; shares compounds with NPY Y1 blocker; cAMP; NPY challenge against isoproterenol-raised cAMP; hit rate 21% among 1,200; AID 1254, 2008; in the data active means inhibition above about 20%;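 further: 0% = vehicle with agonist plus stimulus and 100% = stimulus alone without agonist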
NPY2 antag ctr: NPY-Y2 receptor antagonists, selectivity check, confirmation, counter-screen for NPY-Y1 antagonist project, HEK293-CNG cells, membrane potential fluorescence, triplicate | shares compounds with NPY Y1 blocker | antagonism; cells given NPY, then isoproterenol | inhibition, % at 3.6 µM | hit rate 28% among 1,200 | AID 1255, 2008;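 further: 0% = DMSO with agonist challenge and 100% = reference antagonist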
Active calls of the source: *; · = no result shown; ! = not confirmed by another sample. In the library only some 2.8% were active in any assay of this set; here they are far more common. Unless noted, no stated cut-off is given here; in the data, active means inhibition above about 17%; inactive means the rest.

SMILES | EP2 mod | NPY Y1 blocker | NPY1 pot ag | EP2 antag | NPY Y2 blocker | NPY2 pot ag | NPY-Y1 ant conf | NPY2 antag ctr
CCc1ccc2[nH]c(=O)c(CN(CCN(C)C)C(=S)Nc3ccccc3)cc2c1 | -57 | · | · | 17 | · | · | · | ·
CCC(c1nnnn1Cc1ccccc1)N(Cc1ccco1)Cc1cc2cc(C)c(C)cc2[nH]c1=O (stereo not drawn) | 36 | · | · | 9 | · | · | · | ·
CCN(CC)CCOC(=O)/C=C/c1ccccc1OC | 19 | 21* | 16 | 8 | 1 | 10 | -1 | 2
CCC(CN1CCN(C)CC1)NC(=O)Cc1csc(-c2ccccc2F)n1 (stereo not drawn) | -53 | · | · | 4 | · | · | · | ·
CCc1cccc(CC)c1NC(=O)CN1CC(C)SC1=NC1CCCCC1 (stereo not drawn) | 28 | 34* | 4 | 12 | 13 | 6 | 34* | 17*
N=c1n(Cc2ccccc2)c2ccccc2n1CC(O)c1ccccc1 (stereo not drawn) | -13 | 28* | -24 | 4 | 16 | -14 | 9 | 16
CCc1nc(SC(C)C(=O)Nc2ccc(Cl)cc2)n[nH]1 (stereo not drawn) | -44 | · | · | 11 | · | · | · | ·
c1ccc(CN2CCN(c3nc(-c4ccccc4)nc(-n4ccnc4)n3)CC2)cc1 | -27 | 40* | -116 | 5 | 16 | -31 | 24* | 23*
O=C(CSc1nc2sc3c(c2c(=O)n1Cc1ccco1)CCC3)N1CCc2ccccc21 | · | -1 | -14 | · | 2 | -4 | · | ·
CCN(CC)C(=O)CSc1nc2c(sc(=S)n2Cc2ccco2)c(=O)n1-c1ccccc1 | 19 | 27* | 2 | 1 | 9 | -53 | 3 | 5
CCC(c1nnnn1C(C)(C)CC)N(Cc1cc2cc3c(cc2[nH]c1=O)OCO3)CC1CCCO1 (stereo not drawn) | 7 | · | · | 5 | · | · | · | ·
O=C(c1ccc2c(c1)OCCO2)N1CCC(n2nc(-c3cccs3)ccc2=O)CC1 | -21 | · | · | · | · | · | · | ·
NC(=O)C(c1ccccc1)C1CCCC1 (stereo not drawn) | 12 | -3 | -17 | 3 | 4 | -14 | · | ·
CCOC(=O)c1cccc(NC(=O)CSc2nnc(-c3cccnc3)o2)c1 | -11 | · | · | 5 | · | · | · | ·
COc1ccccc1OCc1nnc(SCC(=O)c2ccccc2)n1C | 2 | · | · | 9 | · | · | · | ·
COc1cccc(C(=O)Nc2ccc(NC(=O)c3ccco3)c(C)c2)c1 | 20 | · | · | 11 | · | · | · | ·
Cc1cc(C(=O)N/N=C(\CCC(=O)O)c2cccs2)c2ccccc2n1 | -1 | 35* | 1 | 2 | · | 14 | -6 | 3
O=C(N/N=C/c1ccccc1OC(=O)c1ccc2c(c1)OCO2)c1cccc(F)c1 | -18 | 21* | -25 | 3 | 17 | -11 | 16 | 9
Cc1cc(C)c(C#N)c(SCC(=O)c2cc(C)n(CCc3ccccc3)c2C)n1 | 15 | 24* | -10 | 17 | 1 | 4 | 10 | 11
COc1ccccc1CN(Cc1cc2cc(C)ccc2[nH]c1=O)Cc1nnnn1Cc1ccco1 | 25 | 33* | -18 | 11 | 15 | -9 | 21* | 10
CC1CCCN(Cc2cccc(Oc3ccccc3)c2)C1 (stereo not drawn) | 32 | 25* | -13 | 3 | 13 | -10 | 10 | 10
COc1ccc2c(c1)C(O)CC1(CCN(CC(O)c3ccc(C)c(C)c3)CC1)O2 (stereo not drawn) | -55 | · | · | 9 | · | · | · | ·
Cn1c(=O)c(C(=O)COc2ccc(F)cc2Cl)c(N)n(Cc2ccccc2)c1=O | -29 | 32* | 0 | 8 | · | -19 | 10 | 55*
COC(=O)CSc1nnc2n(C3CCCCC3)c(=O)c3c4c(sc3n12)CCCC4 | 31 | -3 | 2 | 15 | 2 | 3 | · | ·
CS(=O)(=O)N(CC(=O)NCc1ccncc1)c1cccc(Cl)c1 | 10 | · | · | 8 | · | · | · | ·
SMILES | EP2 mod | NPY Y1 blocker | NPY1 pot ag | EP2 antag | NPY Y2 blocker | NPY2 pot ag | NPY-Y1 ant conf | NPY2 antag ctr
CCCn1c(SCC(=O)Nc2ccccc2N2CCCCC2)nc2c1c(=O)n(C)c(=O)n2C | 78*! | 26* | -33 | 22 | 11 | -12 | 15 | 13
Cc1cccc(-c2nsc(SCC(=O)NCC3CCCO3)n2)c1 (stereo not drawn) | 3 | 30* | 11 | 11 | · | -5 | 4 | 2
COc1ccc(Cc2nnc(NC(=O)Nc3ccc(Cl)c(Cl)c3)s2)cc1OC | -24 | · | · | 7 | · | · | · | ·
CCCCCCn1c(SCC(=O)OC)nc2c1c(=O)[nH]c(=O)n2C | 12 | -1 | 3 | 13 | 3 | 10 | · | ·
COc1cc2nc(SCc3ccc(Cl)cc3Cl)n(Cc3cccs3)c(=N)c2cc1OC | 19 | -2 | 28 | 0 | -3 | -1 | · | ·
c1ccc(-c2cc3c(-n4cccc4)ncnc3o2)cc1 | 8 | 21* | -9 | · | 10 | -23 | 4 | 8
CCCn1c(SCC(=O)Nc2cccc(Cl)c2)nnc1-c1ccoc1C | 28 | · | · | 5 | · | · | · | ·
Cc1ccc(OCCCC(=O)Nc2nnc(C(C)C)s2)cc1 | 11 | · | · | 15 | · | · | · | ·
CCCCNS(=O)(=O)c1ccc2c(c1)oc(=O)n2CC(=O)OCC | 6 | -3 | 17 | 7 | -1 | 2 | · | ·
Cc1ccc(NC(=S)N/N=C/c2ccc(OCCC(C)C)cc2)c(C)c1 | 13 | 21* | -14 | · | 7 | -11 | 11 | 7
CCOC(=O)N1CCN(CC(O)COc2ccccc2C(C)CC)CC1 (stereo not drawn) | 8 | 0 | -9 | 4 | 2 | 3 | · | ·
COC(=O)c1c(NC(=O)C2CCCCC2C(=O)O)sc2c1CCCCC2 (stereo not drawn) | 2 | 89* | 0 | 15 | · | -5 | 8 | 5
Cc1cc(NC(=O)c2cc3n(n2)C(C(F)(F)F)CC(c2ccc(Cl)c(Cl)c2)N3)no1 (stereo not drawn) | -23 | 21* | 20 | 4 | 3 | 11 | 0 | 4
O=C(N/N=C/c1ccc(Br)s1)c1c[nH]c2ccccc12 | -43 | 20* | 8 | 3 | 3 | -6 | 0 | 0

High-throughput results from PubChem.
